Test results: ChEMBL document CHEMBL4414562, “Discovery of the First in Vivo Active Inhibitors of the Soluble Epoxide Hydrolase Phosphatase Domain” (J Med Chem, 2019)
Calls of active or inactive are those of the source. The rule behind the calls is not given here.

How the values were obtained:
[1] = Inhibition of hexa-His-tagged human soluble epoxide hydrolase N-terminal phosphatase domain expressed in Escherichia coli BL21(DE3) pre-incubated for 30 mins before FDP substrate addition by fluorescence based assay
[2] = molecular target: T1, Bifunctional epoxide hydrolase 2 (Homo sapiens, UniProt P34913); test: Inhibition of hydrolase activity of full length human soluble epoxide hydrolase pre-incubated for 30 mins before PHOME substrate addition by fluorescence based assay
T1 sequence (P34913 whole entry): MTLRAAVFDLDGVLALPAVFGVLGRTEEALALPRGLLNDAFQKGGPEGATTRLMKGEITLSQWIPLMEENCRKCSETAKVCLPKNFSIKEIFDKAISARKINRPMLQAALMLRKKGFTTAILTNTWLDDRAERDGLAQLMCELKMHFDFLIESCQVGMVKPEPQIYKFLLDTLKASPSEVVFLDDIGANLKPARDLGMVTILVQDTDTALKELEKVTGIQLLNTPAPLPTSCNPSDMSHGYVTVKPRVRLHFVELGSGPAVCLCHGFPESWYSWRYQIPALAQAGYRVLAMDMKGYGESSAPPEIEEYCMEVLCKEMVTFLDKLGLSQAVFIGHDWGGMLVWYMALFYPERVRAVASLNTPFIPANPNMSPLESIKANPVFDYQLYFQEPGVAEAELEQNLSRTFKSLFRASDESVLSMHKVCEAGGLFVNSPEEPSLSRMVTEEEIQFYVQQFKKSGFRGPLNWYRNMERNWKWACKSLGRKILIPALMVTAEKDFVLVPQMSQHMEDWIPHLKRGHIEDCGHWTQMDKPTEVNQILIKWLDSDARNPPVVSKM
Procedure, shortened: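 Hydrolase assay with 0.1 μM full-length enzyme in Bis-Tris pH 7 containing 0.1 mg/mL BSA and 0.01% Triton X-100. Reaction started with PHOME (50 μM final). Triplicates.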

Homo sapiens [3] = organism: Homo sapiens
[4] = molecular target: T1, Bifunctional epoxide hydrolase 2; test: Inhibition of hexa-His-tagged human soluble epoxide hydrolase C-terminal hydrolase domain expressed in Escherichia coli BL21(DE3) pre-incubated for 30 mins before PHOME substrate addition by fluorescence based assay
[5] = molecular target: T1, Bifunctional epoxide hydrolase 2; test: Inhibition of phosphatase activity of full length human soluble epoxide hydrolase pre-incubated for 30 mins before FDP substrate addition by fluorescence based assay
[6] = molecular target: T2, Bifunctional epoxide hydrolase 2 (Homo sapiens) (UniProt P34913); test: Induction of stabilization of hexa-His-tagged human soluble epoxide hydrolase C-terminal hydrolase domain expressed in Escherichia coli BL21(DE3) at 50 uM by differential scanning fluorimetry
T2 sequence (whole entry): T1 sequence (P34913 whole entry)

Homo sapiens [7] = organism: Homo sapiens; test: Induction of stabilization of hexa-His-tagged human soluble epoxide hydrolase N-terminal phosphatase domain expressed in Escherichia coli BL21(DE3) at 50 uM by differential scanning fluorimetry

| Structure (SMILES) | IC50 [1] | further results |
| --- | --- | --- |
| O=C(O)CCc1nc(-c2ccc(Cl)cc2Cl)c(-c2ccccc2)o1 | 17 µM |  |
| O=C(O)CCc1nc(-c2ccc(Cl)c(Cl)c2)c(-c2ccccc2)o1 | 0.12 µM |  |
| O=C(O)/C=C/c1nc(-c2ccc(Cl)c(Cl)c2)c(-c2ccccc2)o1 | 0.51 µM |  |
| O=C(O)CCCc1nc(-c2ccc(Cl)c(Cl)c2)c(-c2cccc(C(F)(F)F)c2)o1 | 0.41 µM |  |
| O=C(O)CCc1nc(-c2ccc(Cl)c(C(F)(F)F)c2)c(-c2ccccc2)o1 | 2 µM |  |
| O=C(O)CCCc1nc(-c2ccc(Cl)c(Cl)c2)c(Br)o1 | 3 µM |  |
| O=C(O)CCCc1nc(-c2ccc(Cl)c(Cl)c2)c(-c2ccncc2)o1 | 20 µM |  |
| O=C(O)CCCc1nc(-c2ccc(Cl)c(Cl)c2)c(-c2cc(F)ccc2F)o1 | 0.28 µM |  |
| O=C(O)CCCc1nc(-c2ccc(Cl)c(Cl)c2)c(-c2cccc(Cl)c2)o1 | 0.23 µM |  |
| O=C(O)CCc1nc(-c2cc(Cl)cc(Cl)c2)c(-c2ccccc2)o1 | 9 µM |  |
| COc1ccc(-c2nc(CCC(=O)O)oc2-c2ccccc2)cc1 | 18 µM |  |
| N#Cc1cccc(-c2nc(CCC(=O)O)oc2-c2ccccc2)c1 | 10 µM |  |
| O=C(O)c1ccccc1-c1nc(-c2ccc(Cl)c(Cl)c2)c(-c2ccccc2)o1 | 15 µM |  |
| O=C(O)CCc1nc(-c2ccc(F)cc2)c(-c2ccccc2)o1 | 9 µM |  |
| O=C(O)CCc1nc(-c2cccc(F)c2)c(-c2ccccc2)o1 | 7 µM |  |
| O=C(O)CCCc1nc(-c2ccc(Cl)c(Cl)c2)c(-c2ccccc2F)o1 | 0.31 µM |  |
| O=C(O)CCCc1nc(-c2ccc(Cl)c(Cl)c2)co1 | > 50 µM |  |

| Structure (SMILES) | IC50 [1] | further results |
| --- | --- | --- |
| CC(=O)N[C@@H](CSC/C=C(\C)CC/C=C(\C)CCC=C(C)C)C(=O)O | 0.55 µM | IC50 [2]: > 300 µM; ΔTm (Homo sapiens [3]): 3.4 °C; IC50 [4]: > 300 µM; IC50 [5]: 2.04 µM |
| O=C(Nc1ccc(I)cc1)NC1CCCCC1 |  | Activity [6]: Active; Activity (Homo sapiens [7]): inactive |
| N#Cc1ccc(-c2nc(CCC(=O)O)oc2-c2ccccc2)cc1 | 44 µM |  |
| O=C(O)CCc1nc(-c2ccc(Cl)cc2)c(-c2ccccc2)o1 | 3 µM |  |
| O=C(O)c1cccc(-c2nc(-c3ccc(Cl)c(Cl)c3)c(-c3ccccc3)o2)c1 | 0.15 µM |  |
| COc1cccc(-c2oc(CCCC(=O)O)nc2-c2ccc(Cl)c(Cl)c2)c1 | 0.31 µM |  |
| O=C(O)CCCc1nc(-c2ccc(Cl)c(Cl)c2)c(-c2cccc(F)c2)o1 | 0.12 µM |  |
| O=C(O)CCc1nc(-c2ccccc2F)c(-c2ccccc2)o1 | 40 µM |  |
| O=C(O)c1ccc(-c2nc(-c3ccc(Cl)c(Cl)c3)c(-c3ccccc3)o2)cc1 | 12 µM |  |
| N#Cc1cccc(-c2oc(CCCC(=O)O)nc2-c2ccc(Cl)c(Cl)c2)c1 | 0.12 µM |  |
| O=C(O)CCc1nc(-c2ccccc2Cl)c(-c2ccccc2)o1 | 33 µM |  |
| O=C(O)CCCc1nc(-c2ccc(Cl)c(Cl)c2)c(-c2cccnc2)o1 | 4 µM |  |
| Cc1cccc(-c2oc(CCCC(=O)O)nc2-c2ccc(Cl)c(Cl)c2)c1 | 0.31 µM |  |
| C#Cc1cccc(-c2oc(CCCC(=O)O)nc2-c2ccc(Cl)c(Cl)c2)c1 | 0.14 µM |  |
| O=C(O)CCc1nc(-c2ccc(C(F)(F)F)cc2)c(-c2ccccc2)o1 | 33 µM |  |
| O=c1c2ccccc2[se]n1-c1ccccc1 [EBSELEN] | 0.29 µM | IC50 [2]: 0.3 µM; IC50 [4]: 0.11 µM; IC50 [5]: 0.42 µM |
